Converted amounts (≈) assume the structure as drawn.
Experiments:
[1] = test system: Pseudomonas aeruginosa; experiment: Antibacterial activity against Pseudomonas aeruginosa PA 14 assessed as inhibition of bacterial growth incubated for overnight by serial dilution method; assay type: functional, organism-based
[2] = test system: L929; experiment: Cytotoxicity against mouse L929 cells assessed as inhibition of cell proliferation incubated for 5 days by MTT assay; assay type: functional, cell-based; settings: L929, 120 h
Method in brief: (§1)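 Colorimetric MTT tetrazolium assay, with epothilone B (1 mg/mL stock) as the positive control. IC50 was determined.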

[3] = test system: Micrococcus luteus; experiment: Antibacterial activity against Micrococcus luteus DSM 1790 assessed as inhibition of bacterial growth incubated for overnight by serial dilution method; assay type: functional
[4] = test system: Mucor hiemalis; experiment: Antifungal activity against Mucor hiemalis DSM 2656 assessed as inhibition of fungal growth incubated for overnight by serial dilution method; assay type: functional
[5] = test system: KB 3-1; experiment: Cytotoxicity against human KB 3-1 cells assessed as inhibition of cell proliferation incubated for 5 days by MTT assay; assay type: functional, cell-based; settings: KB 3-1, 120 h; method in brief: as §1
[6] = test system: Bacillus subtilis; experiment: Antibacterial activity aginst Bacillus subtilis DSM 10 assessed as inhibition of bacterial growth incubated for overnight by serial dilution method; assay type: functional
[7] = test system: Staphylococcus aureus; experiment: Antibacterial activity against Staphylococcus aureus DSM 346 assessed as inhibition of bacterial growth incubated for overnight by serial dilution method; assay type: functional
[8] = test system: Escherichia coli; experiment: Antibacterial activity against Escherichia coli DSM 1116 assessed as inhibition of bacterial growth incubated for overnight by serial dilution method; assay type: functional
[9] = test system: Chromobacterium violaceum; experiment: Antibacterial activity against Chromobacterium violaceum DSM 30191 assessed as inhibition of bacterial growth incubated for overnight by serial dilution method; assay type: functional
[10] = test system: SK-OV-3; experiment: Cytotoxicity against human SK-OV-3 cells assessed as inhibition of cell proliferation incubated for 5 days by MTT assay; assay type: functional, cell-based; settings: SK-OV-3, 120 h; method in brief: as §1
[11] = test system: Wickerhamomyces anomalus; experiment: Antifungal activity against Pichia anomala DSM 6766 assessed as inhibition of fungal growth incubated for overnight by serial dilution method; assay type: functional, organism-based
[12] = test system: Schizosaccharomyces pombe; experiment: Antifungal activity against Schizosaccharomyces pombe DSM 70572 assessed as inhibition of fungal growth incubated for overnight by serial dilution method; assay type: functional, organism-based
[13] = test system: Rhodotorula glutinis; experiment: Antifungal activity against Rhodotorula glutinis DSM 10134 assessed as inhibition of fungal growth incubated for overnight by serial dilution method; assay type: functional, organism-based
[14] = test system: Mycolicibacterium smegmatis; experiment: Antibacterial activity against Mycobacterium smegmatis ATCC 700084 assessed as inhibition of bacterial growth incubated for overnight by serial dilution method; assay type: functional

Molecule	IC50 [2]	MIC [4]	IC50 [5]	MIC [6]	MIC [7]	other results
GENTAMICIN	–	–	–	–	–	MIC [1]: 0.4 µg/mL
CC(C)=CCC/C(C)=C/Cc1c(O)cc(C)c(C=O)c1O	66 µM	16.7 µg/mL (≈ 57.8 µM)	62.5 µM	4.2 µg/mL (≈ 14.6 µM)	8.33 µg/mL (≈ 28.9 µM)	MIC [3]: 33.3 µg/mL (≈ 116 µM)
CN(C)[C@@H]1C(=O)C(C(N)=O)=C(O)[C@@]2(O)C(=O)C3=C(O)c4c(O)cccc4[C@@](C)(O)[C@H]3[C@H](O)[C@@H]12	–	–	–	3.33 µg/mL (≈ 7.23 µM)	0.4 µg/mL (≈ 0.869 µM)	MIC [8]: 8.3 µg/mL (≈ 18 µM); MIC [3]: 0.83 µg/mL (≈ 1.8 µM); MIC [9]: 1.7 µg/mL (≈ 3.69 µM)
C/C(=C\c1csc(C)n1)[C@@H]1C[C@@H]2O[C@]2(C)CCC[C@H](C)[C@H](O)[C@@H](C)C(=O)C(C)(C)[C@@H](O)CC(=O)O1 [PATUPILONE]	0.0014 µM	–	6.9e-05 µM	–	–	–
CC(C)=CCC/C(C)=C/Cc1c(O)c(Cl)c(C)c(C=O)c1O	18 µM	33.3 µg/mL (≈ 103 µM)	7.7 µM	2.1 µg/mL (≈ 6.5 µM)	1.04 µg/mL (≈ 3.22 µM)	IC50 [10]: 5.6 µM
NYSTATIN	–	16.7 µg/mL	–	–	–	MIC [11]: 16.7 µg/mL; MIC [12]: 16.7 µg/mL; MIC [13]: 4.2 µg/mL
CC(C)=CCc1c(C)cc(O)c(CC=C(C)C)c1O	53.8 µM	33.3 µg/mL (≈ 128 µM)	57.7 µM	33.3 µg/mL (≈ 128 µM)	33.3 µg/mL (≈ 128 µM)	–
NC[C@H]1O[C@H](O[C@H]2[C@H](O)[C@@H](O[C@H]3O[C@H](CO)[C@@H](O)[C@H](N)[C@H]3O)[C@H](N)C[C@@H]2N)[C@H](O)[C@@H](O)[C@@H]1O [KANAMYCIN]	–	–	–	–	–	MIC [14]: 1.7 µg/mL (≈ 3.51 µM)
CC(C)=CCC/C(C)=C/Cc1c(O)cc(C)c(C(=O)O)c1O	–	–	–	66.7 µg/mL (≈ 219 µM)	66.7 µg/mL (≈ 219 µM)	–
CC(C)=CCc1c(C)c(C(=O)O)c(O)c(CC=C(C)C)c1O	59.2 µM	66.7 µg/mL (≈ 219 µM)	42.7 µM	66.7 µg/mL (≈ 219 µM)	66.7 µg/mL (≈ 219 µM)	–
